Measured values reported in ChEMBL document CHEMBL1150649, “Neoclerodane and labdane diterpenoids from Plectranthus ornatus” (2002).
Values after ≈ are worked out from the molar mass of the structure shown. Active and inactive are the calls of the source. The calls are words filed in the database; no cut-off is given here.

What was measured:
[1] = tested on: Staphylococcus aureus; assay: Antimicrobial activities against Staphylococcus aureus ATCC 25923 by […]; type: functional, organism-based
[2] = tested on: Nakaseomyces glabratus; assay: Antimicrobial activities against Candida glabrata by broth microdilution method; type: functional
How it was run: (§1)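 Test compounds were dissolved in DMSO and serially diluted in Mueller-Hinton broth over 250 to 3.9 µg/mL. Broth microdilution followed NCCLS guidelines. MIC was the lowest concentration showing no microbial growth compared with a compound-free control.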

[3] = tested on: Candida albicans; assay: Antimicrobial activities against Candida albicans CIP 3153A by broth microdilution method; type: functional; how it was run: as §1
[4] = tested on: Pseudomonas aeruginosa; assay: Antimicrobial activities against Pseudomonas aeruginosa ATCC 27853 by broth microdilution method; type: functional; how it was run: as §1
[5] = tested on: Candida tropicalis; assay: Antimicrobial activities against Candida tropicalis by broth microdilution method; type: functional; how it was run: as §1
[6] = tested on: Pichia kudriavzevii; assay: Antimicrobial activities against Candida krusei by broth microdilution method; type: functional; how it was run: as §1
[7] = tested on: Meyerozyma guilliermondii; assay: Antimicrobial activities against Candida guilliermondii by broth microdilution method; type: functional; how it was run: as §1
[8] = tested on: Staphylococcus aureus; assay: Antimicrobial activities against Staphylococcus aureus ATCC 25923 by broth microdilution method; type: functional; how it was run: as §1
[9] = tested on: Escherichia coli; assay: Antimicrobial activities against Escherichia coli ATCC 25922 by broth microdilution method; type: functional; how it was run: as §1

Row | Structure (SMILES) | Activity [1] | MIC [2] [µg/mL] | MIC [3] [µg/mL] | MIC [4] [µg/mL] | MIC [5] [µg/mL] | MIC [6] [µg/mL] | MIC [7] [µg/mL] | MIC [8] [µg/mL] | MIC [9] [µg/mL]
1 | C=C[C@@]1(C)CC(=O)[C@@H]2[C@@]3(C)[C@@H](O)CCC(C)(C)[C@@H]3[C@H](OC(C)=O)C[C@@]2(C)O1 (relative stereo) | Active | – | – | – | – | – | – | – | –
2 | C=C[C@@]1(C)CC(=O)[C@@H]2[C@@]3(C)[C@@H](OC(C)=O)CCC(C)(C)[C@@H]3[C@H](OC(C)=O)C[C@@]2(C)O1 (relative stereo) [PLECTRORNATIN C] | – | 62.5 (≈ 149 µM) | 62.5 (≈ 149 µM) | ≥ 125 | 62.5 (≈ 149 µM) | 62.5 (≈ 149 µM) | 62.5 (≈ 149 µM) | ≥ 125 | ≥ 125
3 | COC(=O)/C=C(\C)C[C@@H](OC(C)=O)[C@@]1(C)[C@H](C)CC[C@@]2(C)C(C)=CC(=O)C[C@H]12 [PLECTRORNATIN A] | – | 62.5 (≈ 160 µM) | 62.5 (≈ 160 µM) | ≥ 125 | 62.5 (≈ 160 µM) | 62.5 (≈ 160 µM) | 62.5 (≈ 160 µM) | ≥ 125 | ≥ 125
